Published values from different studies.
Compare with care: the assays were run in different laboratories.
CTSL: Procathepsin L (CTSL, Homo sapiens, UniProt P07711)
XDH: Xanthine dehydrogenase/oxidase (XDH, Bos taurus, UniProt P80457)
PRKAA1: 5'-AMP-activated protein kinase catalytic subunit alpha-1 (PRKAA1, Homo sapiens, UniProt Q13131)

Compound | target | test | setting | inhibition [%]
C#Cc1n[nH]c2c(-c3cn(C(C)c4ccccn4)c(=O)[nH]c3=O)cc(F)cc12 (stereo not drawn) | Tyrosine-protein kinase Blk (BLK, Homo sapiens, UniProt P51451) | enzyme activity, inhibitor | 1 µM | 3.1
CC[C@H](NC(=O)OCc1ccccc1)C(=O)N[C@H](C(=O)N[C@@H](Cc1ccccc1)C(=O)N(C)N(C#N)CCC(N)=O)C(C)(C)C | CTSL | enzyme activity, inhibitor | 50 µM | 99
c1ccc(C(NCCNC(c2ccccc2)c2ccccc2)c2ccccc2)cc1 | XDH | enzyme activity, inhibitor | 10 µM | 5
CC(C)C[C@H](NC(=O)[C@H]1O[C@@H]1C(=O)O)C(=O)NCCCCN=C(N)N | CTSL | enzyme activity, inhibitor | 5 nM | 39
NC(=O)Cc1ccccc1 | XDH | enzyme activity, inhibitor, absorbance | 100 µg/mL | 7.3
Cn1cc(-c2cccc(N3CCc4c(sc5c4CC(C)(C)C5)C3=O)c2CO)cc(Nc2ccncn2)c1=O | PRKAA1 | enzyme activity, inhibitor | 1 µM | 1
COc1cc(Nc2ncc(F)c(Nc3ccc4c(n3)NC(=O)C(C)(C)O4)n2)cc(OC)c1OC | PRKAA1 | binding, competition with immobilised ligand | 10 µM | 74
C#Cc1n[nH]c2c(-c3cn([C@@H](C)c4ccccc4)c(=O)[nH]c3=O)cc(F)cc12 | Protein kinase C theta type (PRKCQ, Homo sapiens, UniProt Q04759) | enzyme activity, inhibitor | 0.1 µM | 10.2
CN(C(=O)[C@H](Cc1ccccc1)NC(=O)[C@@H](NC(=O)OCc1ccccc1)C(C)(C)C)N(C#N)CCC(N)=O | CTSL | enzyme activity, inhibitor | 50 µM | 99
CN(C)C(=O)COC(=O)Cc1ccc(OC(=O)c2ccc(NC(=N)N)cc2)cc1 | CTSL | enzyme activity, inhibitor | 10 µM | 2
Cn1cc(-c2cc(F)cc(N3CCn4c(cc5c4CCCC5)C3=O)c2CO)cc(Nc2ccc(N3CCN(C4COC4)CC3)cn2)c1=O | Sphingosine kinase 2 (SPHK2, Homo sapiens, UniProt Q9NRA0) | enzyme activity, inhibitor | 0.1 µM | -10
O=C(Oc1cncc(Cl)c1)c1cc2c(Cl)cc(Cl)cc2[nH]1 | CTSL | enzyme activity, inhibitor | 10 µM | 14
